Compounds with a hit are over-represented: about 4.1% of the library has one in this group of screens.
AHR activator – activates the human aryl hydrocarbon receptor; P35869; AHR-responsive luciferase reporter cells, luminescence; activation, % at 5 µM; 2.5% of 320,000 active; AID 2796; in the data active means activation above about 47%;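 further: 0% = vehicle wells and 100% = reference agonist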
Target sequence (P35869 whole entry, looked up): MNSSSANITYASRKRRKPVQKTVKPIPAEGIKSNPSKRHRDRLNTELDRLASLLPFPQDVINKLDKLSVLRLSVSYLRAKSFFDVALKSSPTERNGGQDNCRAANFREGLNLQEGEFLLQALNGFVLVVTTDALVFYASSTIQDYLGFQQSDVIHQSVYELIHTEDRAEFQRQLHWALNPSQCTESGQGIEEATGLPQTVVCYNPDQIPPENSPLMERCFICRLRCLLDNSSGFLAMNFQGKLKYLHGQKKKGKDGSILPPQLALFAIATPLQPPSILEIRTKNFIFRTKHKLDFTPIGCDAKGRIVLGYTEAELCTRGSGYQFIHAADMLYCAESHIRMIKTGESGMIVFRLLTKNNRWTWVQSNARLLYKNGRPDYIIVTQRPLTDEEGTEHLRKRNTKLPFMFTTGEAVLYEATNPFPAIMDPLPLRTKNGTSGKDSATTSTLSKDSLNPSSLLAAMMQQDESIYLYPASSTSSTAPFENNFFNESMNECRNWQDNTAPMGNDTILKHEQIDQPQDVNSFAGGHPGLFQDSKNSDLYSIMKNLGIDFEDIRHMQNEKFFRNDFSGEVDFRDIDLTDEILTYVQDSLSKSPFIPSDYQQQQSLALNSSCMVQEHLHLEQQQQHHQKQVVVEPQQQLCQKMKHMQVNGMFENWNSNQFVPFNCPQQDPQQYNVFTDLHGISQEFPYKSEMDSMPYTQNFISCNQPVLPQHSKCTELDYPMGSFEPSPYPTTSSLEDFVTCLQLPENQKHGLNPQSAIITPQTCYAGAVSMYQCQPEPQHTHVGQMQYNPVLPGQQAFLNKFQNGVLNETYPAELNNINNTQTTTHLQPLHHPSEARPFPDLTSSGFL
SMARCA2 act – SMARCA2 function activation, primary screen; AID 652017; MG213 cells, MMTV-luciferase reporter, dexamethasone, overnight; activation, % at 9.1 µM; 1% of 370,000 active; in the data active means activation above about 7.8%;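 further: 0% = vehicle wells and 100% = reference activator wells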
Tb MetRS inh – blocks T. brucei methionyl-tRNA synthetase activity | AID 624268 | inhibition, % at 11.9 µM | 0.4% of 360,000 active | purified T. brucei MetRS, ATP depletion, Kinase-Glo luminescence;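 active means inhibition above a per-plate cutoff of the control wells' mean inhibition plus 3 SD, cut at about 5.5% in these data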;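 further: 0% = DMSO wells median and 100% = median of wells with control inhibitor compound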
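Measured by: Kinase-Glo luciferase luminescence reporting remaining unconsumed ATP. Material: purified T. brucei MetRS enzyme. Doses: 11.9 µM compound single dose, 0.9% DMSO. Medium: HEPES buffer containing pyrophosphatase, BSA, spermine, DTT. Times: 15 min preincubation, 2 h reaction, all 25 °C. Reagent: methionine, ATP and bulk E. coli tRNA.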
H9c2 TAG inh – inhibitors of triacylglycerol accumulation | H9c2 cells, Nile Red lipid (TAG) fluorescence; cells loaded with 200 µM oleic acid | inhibition, % at 12.5 µM | 0.66% of 230,000 active | AID 651582;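 active means pattern-corrected inhibition of lipid staining of at least 50% with the nuclear-stain viability signal not falling by more than 50%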;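 further: 0% = DMSO wells and 100% = triacsin C control wells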
Efflux pump inh – blocks antifungal efflux pumps in multiplex yeast assay; S. cerevisiae Candida pump triplex, Nile Red efflux; inhibition, % at 10 µM; 0.44% of 330,000 active;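 active means plate passing quality check with inhibition over a set limit, or well fluorescence over plate mean plus 4 SD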;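 further: Nile Red retained in pooled yeast measured as flow cytometry median fluorescence; 0% = buffer negative control and 100% = Enniatin B positive control; higher means more Nile Red kept so more efflux inhibition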
SMARCA2 conf – SMARCA2 activation, confirmation screen | shares compounds with SMARCA2 act | MG213 cells, MMTV-luciferase with dexamethasone, luminescence, overnight; MG213 cells expressing E1A, Rb sequestered; DMSO wells 0%, reference activator 100% | activation, % at 9.1 µM | 30% of 3,500 active;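 active means activation above its plate's cutoff, the mean activation of tested wells plus 3 SD, cut at about 7.9% in these data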
VP16 Luc act – GAL4-VP16 reporter activation counter-screen; activation, % at 9.1 µM; 41% of 3,500 active; shares compounds with SMARCA2 act; HEK293 GAL4-VP16 pG5luc reporter, luciferase luminescence; scaled: DMSO wells 0%, SAHA wells 100%;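 active means activation above the solvent-only control well mean plus 3 SD, averaged across control plates, cut at about 5.2% in these data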
An asterisk follows results filed as active; · = no result given.

SMILES | AHR activator | SMARCA2 act | Tb MetRS inh | H9c2 TAG inh | Efflux pump inh | SMARCA2 conf | VP16 Luc act
C/C(=C/c1c[n+](Cc2ccc3c(c2)OCO3)c(N)[nH]1)Cn1[nH]c(=O)n(-c2ccccc2)c1=O | · | -3.2 | · | · | · | · | ·
Cc1c(-c2ccccc2)nc2ccccc2c1C(=O)NCc1cccs1 | 17.7 | 8.1* | -0.1 | · | 0.1 | -2.0 | 1.0
CCOC(=O)[C@@]12CCC3=C1N(CCC3)C(=O)[C@H](CC(=O)N1CCC(c3ccccc3)CC1)C2 | · | -1.9 | · | · | · | · | ·
CCCc1cc(C(=O)OC)c2ccccc2n1 | 1.8 | 8.3* | -0.1 | · | 0.8 | -2.3 | 1.1
COc1ccc2nc(N(CCN(C)C)C(=O)c3ccc4ncsc4c3)sc2c1 | · | 10.3* | -0.1 | -3.6 | · | 12.8* | 9.4*
CCCC(=O)Nc1nnc(SCC)s1 | 1.6 | 8.5* | 0.2 | · | 0.1 | 2.5 | 1.6
C#CCN1CC(N(C)CCOC(=O)c2ccc(C(C)(C)C)cc2)CS1(=O)=O (stereo not drawn) | · | -4.3 | · | · | · | · | ·
Nc1c(-c2ccccc2)c(CN2CCOCC2)nn1-c1ccccc1 | -0.5 | 12.5* | -0.3 | · | -0.1 | -1.7 | 1.4
Cc1noc(C)c1C(=O)Nc1nc2ccc(F)cc2s1 | 34.6 | 6.2 | -0.3 | -10.7 | 0.2 | · | ·
COc1ccc(C[N+]2=C(N)N[C@@]3(C=C(C)Cn4c(=O)n(-c5ccccc5)c(=O)n43)C2)c(OC)c1 | · | 1.6 | · | · | · | · | ·
CC(C)CC1NC(=O)N(CC(=O)Nc2cccc(Br)c2)C1=O (stereo not drawn) | 2.8 | 9.6* | 0.6 | -9.7 | -0.1 | 1.1 | 1.3
OCCCCCN=c1cc(-c2ccccc2)oc2ccc(Cl)cc12 | 6.1 | 13.3* | -0.2 | 36.2 | 0.0 | 19.0* | 0.9
O=c1cnnc(SCCc2ccccc2)[nH]1 | 2.8 | 8.2* | -0.2 | · | 0.1 | -1.0 | 0.6
C=CC[C@@H](CC(=O)N(CCO)Cc1ccccc1)C(=O)N[C@@H](C)COC(=O)[C@@H](CC=C)Cc1ccc(F)cc1 | 1.4 | 1.0 | -0.2 | 22.4 | -0.2 | · | ·
CCCc1nnc2c(N(C)S(=O)(=O)c3ccccc3)nc3ccccc3n12 | 3.4 | -4.3 | -1.6 | · | -0.1 | · | ·
O=C(NCc1ccco1)C1CCCN(c2ncccn2)C1 (stereo not drawn) | · | -0.4 | · | · | · | · | ·
COc1ccc(NC(=O)c2ccco2)cc1NC(=O)c1cccs1 | 18.1 | -2.1 | -0.2 | · | -0.1 | · | ·
O=C(/C=C/c1ccco1)Nc1cccnc1Cl | 0.3 | 9.3* | -1.3 | -0.7 | -0.1 | 6.3 | 6.8*
CN(C)CCNc1ccc2nnn3c4ccc(O)cc4c(=O)c1c23 | · | 3.5 | -0.1 | 75.6 | · | · | ·
COC(=O)[C@]12C[C@H](CC(=O)NCc3ccc(C)o3)C(=O)N(Cc3ccco3)C1=C[C@H](C(C)C)O[C@@H]2C1CC1 | · | 2.8 | · | · | · | · | ·
O=C(/C=C/c1ccc2c(c1)OCO2)Nc1cccnc1 | 56.2* | 13.1* | -0.7 | 17.8 | -0.1 | 5.3 | 5.6*
COc1cccc(CN2CC(C(=O)N3CCCCCCC3)CCC2=O)c1 (stereo not drawn) | -1.1 | -0.5 | -0.1 | · | 0.1 | · | ·
CCc1nc(SCc2cc(Cl)ccc2OC)n[nH]1 | 13.1 | 9.4* | -1.0 | · | 0.1 | -1.1 | 0.0
CC[C@@]1(c2ccc(C)cc2)C(=O)N(C(=O)OC)N1C(=O)OC | · | -2.3 | · | · | · | · | ·
O=C(C1CCCN(S(=O)(=O)c2ccc(F)cc2)C1)N1CCN(Cc2ccccc2)CC1 (stereo not drawn) | · | 1.4 | · | · | · | · | ·
SMILES | AHR activator | SMARCA2 act | Tb MetRS inh | H9c2 TAG inh | Efflux pump inh | SMARCA2 conf | VP16 Luc act
Nc1cc(=O)[nH]c(SCc2nnnn2-c2ccc(Cl)cc2)n1 | 0.8 | 9.4* | 0.0 | · | -0.2 | 2.8 | 0.3
O=C(O)c1cc(Br)ccc1NS(=O)(=O)c1cccc2nsnc12 | -0.7 | 0.8 | -1.0 | 9.5 | 0.0 | · | ·
COc1ccc(NC(=O)n2nc(OC(=O)c3cccs3)cc2N)cc1 | 5.7 | 9.1* | -0.4 | -1.5 | · | 3.3 | 2.2
COc1ccc(-c2cc(C(=O)Nc3ccc(NC(C)=O)cc3)[nH]n2)c(C)c1 | · | 9.6* | 0.7 | 6.7 | · | 3.4 | 2.2
COc1ccc(/C=C/C(=O)NC(=S)Nc2ccc(S(=O)(=O)Nc3nccnc3OC)cc2)cc1 | -1.4 | 13.0* | -0.6 | · | 0.0 | 0.7 | 0.9
O=C1CCCC2=C1C(c1ccco1)Nc1ccc3ccccc3c12 (stereo not drawn) | 25.1 | 20.1* | -0.7 | -15.0 | 0.1 | 8.3* | 0.7
CC(=O)c1sc(NC(=O)c2ccc(C(C)(C)C)cc2)nc1C | -6.2 | 8.2* | -0.6 | 26.7 | -0.1 | 8.0* | 18.1*
C#CCNC(=O)C[C@@H]1C(=O)N(CCc2ccc(Cl)cc2)/C2=C/CCCCC[C@@]21C(=O)OCC | · | 2.9 | · | · | · | · | ·
O=C(C1CCCN1S(=O)(=O)c1ccc([N+](=O)[O-])cc1)N1CCN(c2ccccc2)CC1 (stereo not drawn) | · | -4.9 | · | · | · | · | ·
CN1C/C(=C/c2ccccc2[N+](=O)[O-])C(=O)/C(=C\c2ccccc2[N+](=O)[O-])C1 | · | 26.2* | 0.1 | 69.4* | · | -15.5 | 5.1*
O=S(=O)(c1cccc(-c2n[nH]c(=S)n2C2CCCC2)c1)N1CCOCC1 | -0.4 | 8.8* | -0.2 | -7.3 | 0.0 | -0.9 | 0.4
C#CCNC(=O)C[C@@H]1C(=O)N2CCCC3=C2[C@@]1(C(=O)OCC)CCC3 | · | -1.5 | · | · | · | · | ·
CCOc1cc(CCNC(=O)c2cc3ccsc3n2C)ccc1OC | · | 0.5 | · | · | · | · | ·
CCOc1ccc(NC(=O)c2cnsn2)cc1 | 3.5 | 8.1* | -0.6 | -3.7 | -0.2 | 14.3* | 5.0
CS(=O)(=O)Nc1ccc(C(=O)Nc2ccc3ccccc3c2)cc1 | 10.4 | 8.4* | -0.6 | -11.7 | -0.2 | 16.4* | 7.2*
N#Cc1ccc2sn(-c3ccccc3)c(=O)c2c1 | · | 11.9* | -0.9 | 12.2 | · | 7.9* | 11.2*
CC(C)C[C@@H](CSc1ccc(Br)cc1)N1CCN(C)CCC1=O | 8.5 | 8.2* | -0.4 | -8.7 | -0.2 | 9.0* | 9.2*
CSC(=NC#N)N1CCN(c2ccccc2)CC1 | -4.2 | -2.5 | -0.6 | · | 0.0 | · | ·
FC(F)(F)c1cccc(NC(=S)N2CCCCCC2)c1 | 1.5 | -2.8 | 0.0 | 3.7 | 0.0 | · | ·
N#CCCN1CCN(C2=NC(=O)/C(=C\c3cccs3)S2)CC1 | 0.7 | 8.8* | -0.6 | 2.8 | -0.1 | 1.8 | -0.9
CCCCNC(=O)C1(C(=O)C2CC2)CC(c2ccccc2C(F)(F)F)=NO1 (stereo not drawn) | · | -1.2 | · | · | · | · | ·
CN(C)C(=O)CCc1nc(-c2ccc(C(C)(C)C)cc2)no1 | -0.1 | 11.3* | -0.6 | 10.5 | 0.0 | 3.3 | 5.3*
c1ccc(-c2noc(-c3ccc4ccccc4c3)n2)nc1 | -18.1 | · | -0.7 | -10.6 | 0.1 | · | ·
CCOc1ccc(C=NNC(=O)c2cc(-c3ccc(Cl)cc3)n[nH]2)cc1 | · | -1.5 | · | · | · | · | ·
CCOc1ccc2[nH]c3c(N4CCN(C(=O)c5ccco5)CC4)ncnc3c2c1 | 23.9 | -2.1 | -0.1 | -11.6 | 0.0 | · | ·
Cc1cccc(OCc2cc(-c3ccccc3)no2)c1C | -1.6 | 8.9* | -0.2 | · | -0.2 | 7.8 | 6.5*

High-throughput results deposited in PubChem by several laboratories.
